From ChEMBL document CHEMBL4354812, “N-Benzyl/Aryl Substituted Tryptanthrin as Dual Inhibitors of Indoleamine 2,3-Dioxygenase and Tryptophan 2,3-Dioxygenase” (J Med Chem, 2019)
Activity calls are given as the source filed them. The rule behind the calls is not given here.

How the values were obtained:
[1] = target: T1, Indoleamine 2,3-dioxygenase 1 (Homo sapiens, UniProt P14902); assay: Uncompetitive inhibition of recombinant human IDO1 expressed in Escherichia coli BL21 cells assessed inhibition constant using varying concentration of L-tryptophan as substrate by Dixon plot analysis
Summary of the method: (§1)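 Enzymatic assays of the kynurenine-forming reaction were run with varying L-Trp. Ki was derived by plotting [S]/V against inhibitor concentration [I], with inhibition type assigned from the graphical pattern.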
Target sequence in this assay (P14902 whole entry): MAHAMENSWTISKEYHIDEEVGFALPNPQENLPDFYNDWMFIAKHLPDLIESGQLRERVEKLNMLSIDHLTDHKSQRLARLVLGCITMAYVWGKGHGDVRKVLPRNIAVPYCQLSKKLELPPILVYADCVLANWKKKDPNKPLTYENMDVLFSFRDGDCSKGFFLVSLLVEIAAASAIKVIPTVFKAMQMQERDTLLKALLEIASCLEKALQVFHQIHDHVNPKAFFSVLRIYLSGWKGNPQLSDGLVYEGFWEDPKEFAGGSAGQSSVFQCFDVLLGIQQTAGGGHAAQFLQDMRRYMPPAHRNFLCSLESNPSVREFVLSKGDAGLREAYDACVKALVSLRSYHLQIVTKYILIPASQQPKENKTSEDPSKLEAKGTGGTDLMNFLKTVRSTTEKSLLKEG

[2] = target: T2, Tryptophan 2,3-dioxygenase (Homo sapiens, UniProt P48775); assay: Uncompetitive inhibition of recombinant human TDO expressed in Escherichia coli BL21 (DE3) assessed as assessed as inhibition constant using varying concentration of L-tryptophan as substrate by Dixon plot analysis; summary of the method: as §1
Target sequence in this assay (P48775 whole entry): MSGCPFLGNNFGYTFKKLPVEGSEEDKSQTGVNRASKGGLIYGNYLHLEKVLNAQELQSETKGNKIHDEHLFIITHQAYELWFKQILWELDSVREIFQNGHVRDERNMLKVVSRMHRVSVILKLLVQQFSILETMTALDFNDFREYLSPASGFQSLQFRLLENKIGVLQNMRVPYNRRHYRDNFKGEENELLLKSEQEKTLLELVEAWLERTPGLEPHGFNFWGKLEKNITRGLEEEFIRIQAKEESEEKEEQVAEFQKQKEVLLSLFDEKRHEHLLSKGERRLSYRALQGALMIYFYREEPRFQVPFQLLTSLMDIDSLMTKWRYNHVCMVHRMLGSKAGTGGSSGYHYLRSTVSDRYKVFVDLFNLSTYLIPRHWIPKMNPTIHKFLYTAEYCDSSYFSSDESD

[3] = target: T1, Indoleamine 2,3-dioxygenase 1; assay: Inhibition of IDO1 in IFN-gamma stimulated human HeLa cells assessed as reduction in kynurenine production incubated for 18 hrs; type: cell-based
Summary of the method: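 HeLa cells were seeded 25 000/well overnight, then exposed to inhibitor dilutions with 100 ng/mL human IFN-γ (final) for 18 h at 37 °C. Medium was treated with TCA at 50 °C for 30 min to hydrolyze NFK to Kyn. Kyn was read with 2% DMAB at 492 nm. IC50 by nonlinear regression.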
Target sequence in this assay (P14902 whole entry): as the sequence (P14902 whole entry) above

[4] = target: T3, Indoleamine 2,3-dioxygenase 2 (Homo sapiens, UniProt Q6ZQW0); assay: Inhibition of C-terminal His6-tagged human IDO2 (14 to 420 residues) expressed in Escherichia coli BL21 (DE3) assessed as reduction in conversion of L-tryptophan to N-formyl kynurenine using L-tryptophan as substrate after 30 mins by methylene blue dye based microplate reader analysis
T3 sequence (Q6ZQW0 whole entry): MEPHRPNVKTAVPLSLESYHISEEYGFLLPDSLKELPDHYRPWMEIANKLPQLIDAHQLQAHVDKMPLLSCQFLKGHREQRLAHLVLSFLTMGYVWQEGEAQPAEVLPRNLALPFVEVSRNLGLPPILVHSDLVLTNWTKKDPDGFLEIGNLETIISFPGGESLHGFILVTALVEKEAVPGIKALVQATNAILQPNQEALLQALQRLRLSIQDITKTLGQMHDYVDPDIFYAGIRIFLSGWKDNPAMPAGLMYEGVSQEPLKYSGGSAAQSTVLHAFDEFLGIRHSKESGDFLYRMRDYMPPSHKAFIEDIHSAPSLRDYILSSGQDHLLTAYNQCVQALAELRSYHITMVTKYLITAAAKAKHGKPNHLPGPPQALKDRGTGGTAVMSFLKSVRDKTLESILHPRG
Summary of the method: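 Recombinant enzyme with L-Trp substrate, ascorbic acid 40 mM, methylene blue 20 μM and catalase 200 μg/mL in potassium phosphate buffer. Conditions were pH 7.0 with 400 μM L-Trp for TDO, and pH 7.5 with 30 mM L-Trp for IDO2. Reaction ran 30 min at 37 °C, stopped with TCA, heated 65 °C 15 min. Kyn detected with DMAB at 492 nm. IC50 by nonlinear regression.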

[5] = target: T2, Tryptophan 2,3-dioxygenase; assay: Inhibition of human TDO transfected in HEK293 cells assessed as reduction in kynurenine production using L-tryptophan as substrate incubated for 12 hrs; type: cell-based
Summary of the method: (§2)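 U87 MG cells (hIDO2) or HEK293 cells (hTDO) were transiently transfected at 80% confluence, with empty vector as control. After 18 h, cells were seeded 2.5 × 10⁴/well in medium with 200 μM L-Trp. Compound serial dilutions were added after a further 6 h (IDO2) or 12 h (TDO). Reactions were stopped 24 h (IDO2) or 8 h (TDO) later with TCA, heated 65 °C 15 min, and Kyn read with DMAB at 492 nm. IC50 by nonlinear regression.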
Target sequence in this assay (P48775 whole entry): as the sequence (P48775 whole entry) above

[6] = target: T2, Tryptophan 2,3-dioxygenase; assay: Inhibition of recombinant human TDO expressed in Escherichia coli BL21 (DE3) assessed as reduction in conversion of L-tryptophan to N-formyl kynurenine using L-tryptophan as substrate after 30 mins by methylene blue assay
Target sequence in this assay (P48775 whole entry): as above

[7] = target: T3, Indoleamine 2,3-dioxygenase 2; assay: Uncompetitive inhibition of C-terminal His6-tagged human IDO2 (14 to 420 residues) expressed in Escherichia coli BL21 (DE3) assessed as inhibition constant using varying concentration of L-tryptophan as substrate by Dixon plot analysis; summary of the method: as §1
[8] = target: T3, Indoleamine 2,3-dioxygenase 2; assay: Inhibition of human IDO2 transfected in human U87MG cells assessed as reduction in kynurenine production using L-tryptophan as substrate incubated with for 6 hrs; type: cell-based; summary of the method: as §2
[9] = target: T2, Tryptophan 2,3-dioxygenase; assay: Mixed uncompetitive inhibition of recombinant human TDO expressed in Escherichia coli BL21 (DE3) assessed as inhibition constant using varying concentration of L-tryptophan as substrate by Dixon plot analysis; summary of the method: as §1
Target sequence in this assay (P48775 whole entry): as above

H22 [10] = assay: Antitumor activity against mouse H22 cells implanted in Kunming mouse assessed as reduction in tumor volume at 100 mg/kg, po qd administered for 2 weeks and measured at 2 days interval during compound dosing relative to control; type: functional; set-up: scale not given: the % may be the effect or the level left
Summary of the method: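 H22 ascites cells (2 × 10⁶/mouse) passaged twice intraperitoneally in Kunming mice, diluted in saline, then implanted sc into the right forelimb (2 × 10⁶ cells). Therapy began once the tumor reached 5 mm diameter: oral dosing once daily in 0.5% CMC-Na, vehicle controls, for 2 weeks. Calipers every 2 days; volume = long × short²/2. n = 9−10 mice/group.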

[11] = tested on: Lewis lung carcinoma cell line; assay: Antitumor activity against mouse LLC cells implanted in C57BL/6 mouse assessed as reduction in tumor volume at 100 mg/kg, po qd administered for 2 weeks and measured at 2 days interval during compound dosing relative to control; type: functional; set-up: scale not given: the % may be the effect or the level left
Summary of the method: (§3)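 Tumor cells (LLC, or H22 ascites cells after two intraperitoneal passages in Kunming mice) injected sc into the right forelimb at 2 × 10⁶ per mouse, in female 6–8-week C57BL/6 or Kunming mice. Oral dosing once daily began at 5 mm tumor diameter and continued 2 weeks. Vehicle was 0.5% CMC-Na. Volume was read by caliper every 2 days as long × short²/2. Tumors were weighed at sacrifice. n = 9–10/group.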

H22 [12] = assay: Antitumor activity against mouse H22 cells implanted in Kunming mouse assessed as reduction in tumor weight at 100 mg/kg, po qd administered for 2 weeks and measured post-treatment; type: functional, organism-based; summary of the method: as §3
Mus musculus [13] = assay: In vivo blockade of kynurenine pathway in Kunming mouse implanted with mouse H22 cells assessed as decrease in kynurenine level in serum at 100 mg/kg, po qd for 2 weeks by HPLC analysis; type: functional, organism-based
Summary of the method: (§4)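 H22 tumor-bearing Kunming mice received oral dosing once daily in 0.5% CMC-Na for 2 weeks. Serum Trp and Kyn were measured by HPLC on a C18 column with 15 mM sodium acetate (pH 3.6) containing 4% acetonitrile, UV detection at 280 and 360 nm. Kyn/Trp ratio calculated. n = 9–10/group.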

[14] = target: T4, Indoleamine 2,3-dioxygenase 2 (Homo sapiens) (UniProt Q6ZQW0); assay: Binding affinity to human IDO2 assessed as change in spectral signal at 200 uM by CPMG NMR spectrometry analysis
T4 sequence (whole entry): T3 sequence (Q6ZQW0 whole entry)

[15] = target: T2, Tryptophan 2,3-dioxygenase; assay: Binding affinity to human TDO assessed as change in spectral signal at 200 uM by CPMG NMR spectrometry analysis
Target sequence in this assay (P48775 whole entry, looked up): as the sequence (P48775 whole entry) above

[16] = tested on: Lewis lung carcinoma cell line; assay: Antitumor activity against mouse LLC cells implanted in C57BL/6 mouse assessed as reduction in tumor weight at 100 mg/kg, po qd administered for 2 weeks and measured post-treatment; type: functional, organism-based; summary of the method: as §3
[17] = target: T4, Indoleamine 2,3-dioxygenase 2 (Homo sapiens); assay: Binding affinity to human IDO2 at 200 uM by STD NMR spectrometry analysis
Homo sapiens = organism: Homo sapiens; assay: Inhibition of IDO1/TDO in IFNgamma-treated human HeLa cells assessed as T cell proliferation at 1 uM measured after 2 days in presence of IL-2, anti-CD3 and IFN-gamma by CFSE dye based flow cytometry analysis (reference value: 11.7 %); set-up: scale not given: the % may be the effect or the level left
Summary of the method: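 CFSE-labelled human PBMC lymphocytes (1 × 10⁶/well) were cocultured with HeLa cells (2 × 10⁵/well), a 5:1 ratio, in 150 U/mL IL-2, 100 ng/mL anti-CD3 and 60 ng/mL IFN-γ. Compound was tested at 40 nM, 200 nM, 500 nM or 1 μM. Proliferation was read by flow cytometry after 2 days, three independent experiments.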

[18] = target: T2, Tryptophan 2,3-dioxygenase; assay: Binding affinity to human TDO at 200 uM by STD NMR spectrometry analysis
Target sequence in this assay (P48775 whole entry, looked up): as the sequence (P48775 whole entry) above

Mus musculus [19] = assay: In vivo blockade of kynurenine pathway in Kunming mouse implanted with mouse H22 cells assessed as increase in tryptophan level in serum at 100 mg/kg, po qd for 2 weeks by HPLC analysis; type: functional, organism-based; summary of the method: as §4
[20] = target: T3, Indoleamine 2,3-dioxygenase 2; assay: Noncompetitive inhibition of C-terminal His6-tagged human IDO2 (14 to 420 residues) expressed in Escherichia coli BL21 (DE3) assessed as inhibition constant using varying concentration of L-tryptophan as substrate by Dixon plot analysis; summary of the method: as §1
[21] = target: T1, Indoleamine 2,3-dioxygenase 1; assay: Binding affinity to heme in human IDO1 assessed as Soret band red shift from 405 nm to […] at 375 uM and pH 6.5 under normal atmospheric condition by UV-vis spectroscopy analysis
Target sequence in this assay (P14902 whole entry, looked up): as the sequence (P14902 whole entry) above

[22] = target: T1, Indoleamine 2,3-dioxygenase 1; assay: Competitive inhibition of recombinant human IDO1 expressed in Escherichia coli BL21 cells assessed as apparent inhibition constant using varying concentration of L-tryptophan as substrate by Dixon plot analysis
Target sequence in this assay (P14902 whole entry): as above

[23] = target: T1, Indoleamine 2,3-dioxygenase 1; assay: Noncompetitive inhibition of recombinant human IDO1 expressed in Escherichia coli BL21 cells assessed inhibition constant using varying concentration of L-tryptophan as substrate by Dixon plot analysis; summary of the method: as §1
Target sequence in this assay (P14902 whole entry): as above

[24] = target: T1, Indoleamine 2,3-dioxygenase 1; assay: Inhibition of recombinant human IDO1 expressed in Escherichia coli BL21 cells assessed as reduction in conversion of L-tryptophan to N-formyl kynurenine using L-tryptophan as substrate after 30 mins by methylene blue dye based microplate reader analysis
Target sequence in this assay (P14902 whole entry): as above

Ki [2] [µM]	IC50 ([3]; read-out: IC50) [µM]	IC50 [4] [µM]	IC50 [5] [µM]	IC50 [6] [µM]	IC50 [8] [µM]	Ki [9] [µM]	SMILES	further results
18	2.96	82.6	0.47	6.75	48.7	–	CN1CCN(c2ccc3nc4n(c(=O)c3c2)-c2ccccc2C4=O)CC1	Ki ([1]; read-out: Ki): 7.57 µM; Ki [7]: 48.7 µM
–	–	–	0.06	–	–	0.09	CN(C)Cc1ccc2nc3n(c(=O)c2c1)-c1ccc(F)cc1C3=O	–
1.24	0.59	91.3	0.27	3.82	90.9	–	CN(C)c1ccc2nc3n(c(=O)c2c1)-c1ccc(F)cc1C3=O	Ki ([1]; read-out: Ki): 8.82 µM; Ki [20]: 45.3 µM
–	–	10.3	–	–	–	–	NS(=O)(=O)NCCNc1nonc1C(=NO)Nc1ccc(F)c(Br)c1 [EPACADOSTAT]	–
–	–	–	0.07	–	–	0.13	CC(C)(C)OC(=O)N1CCN(Cc2ccc3nc4n(c(=O)c3c2)-c2ccc(F)cc2C4=O)CC1	–
–	1.87	46.8	0.25	2.59	79	0.17	CN1CCN(c2ccc3nc4n(c(=O)c3c2)-c2ccc(F)cc2C4=O)CC1	Ki ([23]; read-out: Ki): 6.92 µM; Ki [20]: 19.9 µM
1.56	2.24	40.1	3.7	10.1	22.2	–	O=C1c2cc(F)ccc2-n2c1nc1ccc(N3CCCCC3)cc1c2=O	Ki ([1]; read-out: Ki): 4.34 µM; Ki [7]: 26.8 µM

The next lines start with the compound.

SMILES	Ki [2] [µM]	IC50 ([3]; read-out: IC50) [µM]	IC50 [4] [µM]	IC50 [5] [µM]	IC50 [6] [µM]	IC50 [8] [µM]	Ki [9] [µM]	further results
Cn1cc(C[C@H](N)C(=O)O)c2ccccc21 [(L)-1-METHYLTRYPTOPHAN]	–	–	–	–	–	–	–	Activity (H22 [10]): 15.8%; Activity [11]: 33.6%; Activity (H22 [12]): Active; Activity (Mus musculus [13]): Active; Activity [14]: inactive; Activity [15]: inactive; Activity [16]: Active; Activity [17]: inactive; Activity (Homo sapiens): 15.8%; Activity [18]: inactive; Activity (Mus musculus [19]): inactive
CN1CCN(Cc2ccc3nc4n(c(=O)c3c2)-c2ccccc2C4=O)CC1	–	0.18	–	0.18	–	–	0.42	–
NS(=O)(=O)NCCNc1nonc1/C(=N/O)Nc1ccc(F)c(Br)c1	–	–	–	–	–	–	–	Activity [21]: Active
O=C1c2cc(F)ccc2-n2c1nc1ccc(N3CCOCC3)cc1c2=O	2.36	–	79.9	0.5	6.4	20.3	–	Ki [1]: Not Active; Ki [22]: Not Active; IC50 ([3]; hela): Not Active; Ki [23]: Not Active; Ki [7]: 39.1 µM; IC50 [24]: Not Active
O=C1c2cc(F)ccc2-n2c1nc1ccc(CN3CCNCC3)cc1c2=O	0.12	–	–	0.09	–	–	–	–
O=C1c2cc(F)ccc2-n2c1nc1ccc(N3CCNCC3)cc1c2=O	–	0.76	41.6	0.29	3.15	17.8	0.67	Ki ([1]; read-out: Ki): 6.08 µM; Ki [7]: 36.9 µM
O=C1c2cc(F)ccc2-n2c1nc1ccc(CN3CCOCC3)cc1c2=O	0.34	–	–	0.07	–	–	–	–
